Consider 16 compounds from ChEMBL document CHEMBL1156338 (J Med Chem, 2010).

What is called Kd is the constant that tells how readily two partners part at equilibrium. Higher therefore signals lower affinity. Broadly, the IC50 is the concentration needed to halve the response being measured. As usually defined, the Ki is the dissociation constant of the complex between target and ligand, obtained from inhibition or displacement. For orientation: AUC(0-inf) means the area under the concentration-time curve extrapolated to infinity. A lower AUC(0-inf) goes with low exposure. For orientation: clearance means the volume of plasma or blood freed of the substance per unit of time. Usually half-life stands for the time in which the quantity being followed falls by half. As a reminder, the bioavailability is the share of a dose that reaches the circulation, judged against a reference dose that is usually intravenous. A high value points to much systemic uptake. Broadly, the Papp A→B is the apparent permeability from the apical to the basolateral side of a cell layer. The term Papp B→A denotes the apparent permeability from the basolateral to the apical side of a cell layer.

Some results are limits rather than exact numbers.

In series [1] the target is Tyrosine-protein kinase Lck (Homo sapiens, UniProt P06239). The series is described as follows: Binding affinity to Lck by scintillation proximity assay. In general terms: Scintillation proximity formats need no separation of bound from free tracer.
Series [2] concerns the target Vascular endothelial growth factor receptor 2 (Homo sapiens, UniProt P35968). As to the kind of experiment: Binding affinity to Kdr by scintillation proximity assay.
Series [3] has as its target T1, Mitogen-activated protein kinase 14 (Homo sapiens, UniProt Q16539). The series is described as follows: Binding affinity to p38alpha by scintillation proximity assay.
Series [4] deals with Mast/stem cell growth factor receptor Kit (Homo sapiens, UniProt P10721). The series is described as follows: Binding affinity to c-Kit by scintillation proximity assay.
Another series relates to THP-1. As to the kind of experiment: Inhibition of LPS-induced TNFalpha production in human THP1 cells after 3 hrs. It is filed as functional, cell-based. The gist of the method:
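THP-1 cells at 1.5 x 10^6/mL in RPMI 1640, 10% heat-inactivated FBS, NEAA, 30 μM βME. 3-fold serial compound dilutions in DMSO, then LPS stimulation for 3 h at 37 C, 5% CO2. Secreted TNF-alpha read by electrochemiluminescent immunoassay; percent of DMSO control; IC50 is the mean of at least three independent curves.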

In series [5] the target is T1, Mitogen-activated protein kinase 14. As to the kind of experiment: Inhibition of human recombinant p38alpha-mediated […] phosphorylation after 1 hr by HTRF assay. (In general: In TR-FRET formats the signal depends on donor and acceptor labels being close together.)
In another series the test system is Blood. The series is described as follows: Inhibition of IL-8 production in TNFalpha challenged human whole blood after 16 to 18 hrs. It is filed as functional, tissue-based. The gist of the method:
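Heparinized blood from healthy nonmedicated donors, 50% final in RPMI 1640 with 10% human AB serum. Ten-point compound titration preincubated 1 h at 37 C, 5% CO2, then TNF-alpha 1 nM final added for 16-18 h. Plasma IL-8 measured by electrochemiluminescent antibody sandwich assay; IC50 is the mean of at least three independent dose-response curves.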

Series [6] can be described thus: Plasma protein binding in human by ultrafiltration method. It is filed as ADME, cell-free. Conditions: read-out: PPB (converted); call rule not given here.
Series [7] can be described thus: Volume of distribution at steady state in Sprague-Dawley rat at 2 mg/kg, iv. The format is ADME, organism-based. Also noted: dose 2 mg/kg, route intravenous. Conditions: in vivo, read-out: Vdss.
Series [8] in a line: AUC (0 to infinity) in Sprague-Dawley rat at 2 mg/kg, po. It is filed as ADME, organism-based. The arrangement: time infinity, dose 2 mg/kg, route oral. The settings on record: plasma.
A short description of series [9]: Clearance in Sprague-Dawley rat at 2 mg/kg, iv. The format is ADME, organism-based. Also noted: dose 2 mg/kg, route intravenous. The settings on record: in vivo.
Series [10] can be described thus: Plasma protein binding in rat by ultrafiltration method. The settings on record: read-out: PPB (converted). It is filed as ADME, cell-free.
Series [11] is described as follows: Half life in Sprague-Dawley rat at 2 mg/kg, iv. The arrangement: dose 2 mg/kg, route intravenous. The format is ADME, organism-based. The settings on record: in vivo.
Series [12] is described as follows: Oral bioavailability in Sprague-Dawley rat at 2 mg/kg. The format is ADME, organism-based. Conditions: in vivo.
A short description of series [13]: in vitro. The settings on record: human, Caco-2.
Series [14] can be described thus: in vitro. The settings on record: human, Caco-2. The source holds these as a separate data set.
Series [15] has as its target T2, Nuclear receptor subfamily 1 group I member 2 (Homo sapiens, UniProt O75469).
T2 sequence (O75469 whole entry): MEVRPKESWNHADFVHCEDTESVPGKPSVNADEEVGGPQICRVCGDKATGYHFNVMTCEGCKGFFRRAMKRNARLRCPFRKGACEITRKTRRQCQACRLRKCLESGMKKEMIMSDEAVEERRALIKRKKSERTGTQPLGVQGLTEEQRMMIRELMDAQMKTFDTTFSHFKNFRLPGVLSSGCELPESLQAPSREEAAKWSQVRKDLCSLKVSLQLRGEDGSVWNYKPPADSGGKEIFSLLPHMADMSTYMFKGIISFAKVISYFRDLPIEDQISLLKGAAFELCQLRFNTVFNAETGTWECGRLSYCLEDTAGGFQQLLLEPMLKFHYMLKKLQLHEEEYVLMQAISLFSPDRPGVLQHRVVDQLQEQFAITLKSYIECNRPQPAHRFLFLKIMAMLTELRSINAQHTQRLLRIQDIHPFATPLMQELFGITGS
As to the kind of experiment: Transactivation of human PXR expressed in HepG2 cells after 24 hrs by luciferase reporter gene assay. It is filed as cell-based. Conditions: hepg2, 24 h. The gist of the method: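 HepG2 cells transfected with a CYP3A4-promoter luciferase reporter and human PXR cDNA. Compound added from DMSO stocks to final 2 and 10 μM in buffer and incubated 24 h. Luciferase activity read by chemiluminescence and reported as percent of the rifampin (10 μM) positive control.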
In general terms: Reporter assays use an easily measured gene product as a stand-in for the process of interest.

The target of the next series is Cytochrome P450 3A4 (Homo sapiens, UniProt P08684). The series is described as follows: Inhibition of CYP3A4. It is filed as ADME.
Setting [16] is: Homo sapiens, THP-1, 3 h, read-out: IC50.
Setting [17] is: Homo sapiens, Blood, read-out: IC50.

Vascular endothelial growth factor receptor 2, sequence (P35968 whole entry): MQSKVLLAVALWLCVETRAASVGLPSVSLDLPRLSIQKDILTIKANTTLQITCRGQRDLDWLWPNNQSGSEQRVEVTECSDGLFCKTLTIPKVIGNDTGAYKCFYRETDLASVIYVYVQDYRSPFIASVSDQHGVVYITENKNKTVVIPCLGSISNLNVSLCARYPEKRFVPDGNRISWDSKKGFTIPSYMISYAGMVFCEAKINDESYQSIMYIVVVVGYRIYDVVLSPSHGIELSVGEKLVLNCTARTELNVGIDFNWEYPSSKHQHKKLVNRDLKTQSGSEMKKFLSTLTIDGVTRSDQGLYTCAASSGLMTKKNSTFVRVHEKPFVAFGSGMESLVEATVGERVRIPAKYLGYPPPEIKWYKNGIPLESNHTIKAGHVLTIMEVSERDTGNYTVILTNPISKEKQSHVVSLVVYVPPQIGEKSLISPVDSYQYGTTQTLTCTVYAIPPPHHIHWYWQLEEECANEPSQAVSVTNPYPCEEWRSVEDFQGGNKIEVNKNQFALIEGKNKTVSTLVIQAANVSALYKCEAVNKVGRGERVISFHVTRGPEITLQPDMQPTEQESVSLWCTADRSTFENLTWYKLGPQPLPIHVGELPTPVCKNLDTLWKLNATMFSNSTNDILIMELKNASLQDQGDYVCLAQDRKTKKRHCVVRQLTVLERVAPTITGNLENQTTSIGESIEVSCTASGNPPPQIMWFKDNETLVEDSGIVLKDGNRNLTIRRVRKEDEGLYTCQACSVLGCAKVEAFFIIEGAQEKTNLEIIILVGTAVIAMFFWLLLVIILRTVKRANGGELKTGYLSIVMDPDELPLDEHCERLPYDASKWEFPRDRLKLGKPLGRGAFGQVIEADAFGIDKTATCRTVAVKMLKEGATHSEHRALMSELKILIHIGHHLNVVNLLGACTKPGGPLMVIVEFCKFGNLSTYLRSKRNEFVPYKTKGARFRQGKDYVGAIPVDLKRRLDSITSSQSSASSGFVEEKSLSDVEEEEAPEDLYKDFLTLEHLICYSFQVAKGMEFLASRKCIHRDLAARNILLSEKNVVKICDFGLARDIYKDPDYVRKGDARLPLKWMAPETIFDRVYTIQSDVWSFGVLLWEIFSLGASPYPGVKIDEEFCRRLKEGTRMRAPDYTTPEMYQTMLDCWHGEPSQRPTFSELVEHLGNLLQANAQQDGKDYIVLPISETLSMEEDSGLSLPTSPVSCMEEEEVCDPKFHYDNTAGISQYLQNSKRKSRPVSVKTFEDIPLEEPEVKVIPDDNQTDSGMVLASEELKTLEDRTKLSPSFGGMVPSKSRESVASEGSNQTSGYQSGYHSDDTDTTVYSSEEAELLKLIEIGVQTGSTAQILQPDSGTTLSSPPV
T1 sequence (Q16539 whole entry): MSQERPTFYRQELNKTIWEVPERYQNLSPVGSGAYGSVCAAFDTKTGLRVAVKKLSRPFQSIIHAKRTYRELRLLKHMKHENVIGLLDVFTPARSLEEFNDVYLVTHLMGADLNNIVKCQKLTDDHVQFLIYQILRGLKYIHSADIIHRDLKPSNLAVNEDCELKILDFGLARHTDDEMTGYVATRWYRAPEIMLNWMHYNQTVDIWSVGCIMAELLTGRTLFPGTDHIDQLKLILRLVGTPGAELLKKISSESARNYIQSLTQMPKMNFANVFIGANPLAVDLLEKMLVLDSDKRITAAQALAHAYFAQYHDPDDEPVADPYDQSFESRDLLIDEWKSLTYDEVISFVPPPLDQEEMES
Tyrosine-protein kinase Lck, sequence (P06239 whole entry): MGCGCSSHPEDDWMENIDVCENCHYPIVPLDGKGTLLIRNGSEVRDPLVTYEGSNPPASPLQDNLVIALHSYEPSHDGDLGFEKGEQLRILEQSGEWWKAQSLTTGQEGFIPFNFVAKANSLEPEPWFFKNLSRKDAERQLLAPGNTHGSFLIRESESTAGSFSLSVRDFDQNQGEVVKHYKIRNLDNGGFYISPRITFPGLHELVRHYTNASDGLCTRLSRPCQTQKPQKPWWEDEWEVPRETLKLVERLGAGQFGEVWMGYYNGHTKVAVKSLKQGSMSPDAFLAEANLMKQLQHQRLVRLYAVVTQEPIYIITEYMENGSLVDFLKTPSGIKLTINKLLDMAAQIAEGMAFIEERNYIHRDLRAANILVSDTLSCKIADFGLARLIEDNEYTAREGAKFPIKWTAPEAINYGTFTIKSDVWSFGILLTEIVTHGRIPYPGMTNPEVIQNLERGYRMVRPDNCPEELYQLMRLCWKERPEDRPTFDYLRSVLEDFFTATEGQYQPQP
Mast/stem cell growth factor receptor Kit, sequence (P10721 whole entry): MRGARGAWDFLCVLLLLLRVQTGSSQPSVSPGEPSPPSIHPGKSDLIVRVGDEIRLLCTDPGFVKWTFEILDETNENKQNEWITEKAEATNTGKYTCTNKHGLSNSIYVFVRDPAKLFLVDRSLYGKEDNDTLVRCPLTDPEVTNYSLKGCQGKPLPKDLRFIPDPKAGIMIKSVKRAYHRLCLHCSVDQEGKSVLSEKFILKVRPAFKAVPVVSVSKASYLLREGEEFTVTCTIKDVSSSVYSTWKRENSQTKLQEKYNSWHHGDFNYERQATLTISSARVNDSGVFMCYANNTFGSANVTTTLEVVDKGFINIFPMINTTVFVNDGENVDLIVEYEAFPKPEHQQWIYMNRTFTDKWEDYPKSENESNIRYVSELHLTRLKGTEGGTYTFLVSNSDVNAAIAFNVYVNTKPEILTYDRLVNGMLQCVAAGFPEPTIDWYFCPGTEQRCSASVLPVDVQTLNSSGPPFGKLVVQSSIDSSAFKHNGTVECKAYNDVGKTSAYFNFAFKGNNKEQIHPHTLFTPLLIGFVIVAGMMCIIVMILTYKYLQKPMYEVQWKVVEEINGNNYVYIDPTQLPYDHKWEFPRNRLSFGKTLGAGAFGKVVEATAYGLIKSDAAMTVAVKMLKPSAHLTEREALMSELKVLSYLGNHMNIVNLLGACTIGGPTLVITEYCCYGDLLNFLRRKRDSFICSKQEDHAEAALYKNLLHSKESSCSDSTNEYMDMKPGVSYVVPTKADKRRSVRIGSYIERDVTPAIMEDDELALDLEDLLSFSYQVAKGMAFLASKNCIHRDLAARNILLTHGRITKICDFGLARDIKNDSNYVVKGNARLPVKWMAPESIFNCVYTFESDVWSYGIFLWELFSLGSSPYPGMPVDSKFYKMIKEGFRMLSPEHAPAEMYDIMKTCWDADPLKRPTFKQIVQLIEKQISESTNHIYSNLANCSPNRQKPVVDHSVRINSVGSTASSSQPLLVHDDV
Cytochrome P450 3A4, sequence (P08684 whole entry): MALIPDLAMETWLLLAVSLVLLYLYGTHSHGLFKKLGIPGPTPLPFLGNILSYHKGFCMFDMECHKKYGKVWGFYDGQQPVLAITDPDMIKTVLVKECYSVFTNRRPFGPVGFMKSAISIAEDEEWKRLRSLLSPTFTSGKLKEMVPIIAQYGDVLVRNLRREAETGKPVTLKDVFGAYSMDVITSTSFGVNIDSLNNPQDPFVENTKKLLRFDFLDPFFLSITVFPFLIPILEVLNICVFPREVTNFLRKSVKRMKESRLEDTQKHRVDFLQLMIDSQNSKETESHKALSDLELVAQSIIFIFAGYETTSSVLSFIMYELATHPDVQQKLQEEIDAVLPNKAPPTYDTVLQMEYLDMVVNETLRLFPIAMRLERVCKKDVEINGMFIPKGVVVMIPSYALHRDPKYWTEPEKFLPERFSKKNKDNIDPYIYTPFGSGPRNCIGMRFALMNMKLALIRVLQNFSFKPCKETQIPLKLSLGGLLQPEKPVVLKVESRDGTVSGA

On to `Cc1ccc(C(=O)NC2CC2)cc1-c1cc2cnn(-c3ccccc3F)c2n(C)c1=O`, for which the dissociation constant Kd in series [1] stood at 40000 nM; in series [2], 40000 nM; in series [3] it was 0.18 nM; in series [4], 1700 nM.
On to `Cc1ccc(C(=O)Nc2ccon2)cc1-c1cc2cnn(-c3c(F)cccc3F)c2n(C)c1=O`, for which the results for the IC50 with THP-1 (setting [16]) and with Blood (setting [17]) were 0.3 nM and 1.5 nM, respectively. The Ki in series [5] stood at 1 nM.
With `Cn1c(=O)c(-c2cc(C(=O)NC3CC3)ccc2Cl)cc2cnn(-c3c(F)cccc3F)c21`, the values for the fraction unbound in series [6] and in series [10] were 0.038 and 0.032, respectively. Further, the Vd in [7] was 1.47 L/kg. For the same compound, the 50% inhibitory concentration (IC50) in the series with THP-1 (setting [16]) amounted to 0.9 nM. Moreover, the AUC(0-inf) in [8] stood at 8860 ng·h/mL. The clearance in series [9] is 2.75 mL/min/kg. In [11], the half-life is 6.3 h. In series [12], this compound returned a bioavailability of 73%.
Turning to `Cc1ccc(C(=O)NC2CC2)cc1-c1cc2cnn(-c3ccc(F)cc3F)c2n(C)c1=O`, the fraction unbound is 0.07 in [6] and 0.075 in series [10]. The Vd in [7] was 1.69 L/kg. Also, the half-maximal inhibitory concentration (IC50) in the series on THP-1 (setting [16]) was 1.5 nM; in the series with Blood (setting [17]), 3.9 nM. In addition, in “in vitro [13]”, the Papp A→B came out at 20 ×10⁻⁶ cm/s. In addition, the dissociation constant (Kd) is 40000 nM in [1], 40000 nM in [2] and 13000 nM in series [4]. In series [8], the AUC(0-inf) amounted to 5120 ng·h/mL. The same compound had a clearance in [9] of 2.88 mL/min/kg. Also, the Papp B→A in the series “in vitro [14]” worked out at 29 ×10⁻⁶ cm/s. The compound further gave a half-life in [11] of 7.7 h. In series [12], this compound came in with a bioavailability of 73%.
`Cc1ccc(C(=O)NC2(C)CC2)cc1-c1cc2cnn(-c3c(F)cccc3F)c2n(C)c1=O`: the results for the concentration for half-maximal inhibition (IC50) in the series on THP-1 (setting [16]) and in the series on Blood (setting [17]) were 2.7 nM and 11 nM, respectively. In addition, in series [5], the inhibitory constant (Ki) came to 1.7 nM.
On to `Cc1ccc(C(N)=O)cc1-c1cc2cnn(-c3c(F)cccc3F)c2n(C)c1=O`, for which the Vd in series [7] amounted to 1.1 L/kg. For the same compound, the IC50 with THP-1 (setting [16]) came to 3.9 nM; in the series with Blood (setting [17]), 6.4 nM. Also, the AUC(0-inf) in series [8] is 2390 ng·h/mL. For the same compound, the Ki in [5] was 1.5 nM. The clearance in series [9] is 5.2 mL/min/kg. In series [11], this compound showed a half-life of 2.4 h. The same compound gave a bioavailability in series [12] of 37%.
Turning to `Cc1ccc(C(=O)NC2CC2)cc1-c1cc2cnn(-c3ccccc3Cl)c2n(C)c1=O`, the values for the IC50 with THP-1 (setting [16]) and in the series on Blood (setting [17]) were 1.1 nM and 8.7 nM, respectively. Also, in series [5], the Ki is 0.9 nM.
On to `Cc1c(F)cc(C(=O)NC2CC2)cc1-c1cc2cnn(-c3c(F)cccc3F)c2n(C)c1=O`, for which the IC50 worked out at 0.4 nM in the series with THP-1 (setting [16]) and 1.7 nM in the series on Blood (setting [17]). Moreover, the Ki in [5] worked out at 0.8 nM.
As for `CCn1c(=O)c(-c2cc(C(=O)NC3CC3)ccc2C)cc2cnn(-c3ccc(F)cc3F)c21`, in series [15], the Activity result is “Not Active”. Further, the IC50 is 1600 nM against Cytochrome P450 3A4, 0.5 nM in the series on THP-1 (setting [16]) and 2.4 nM in the series with Blood (setting [17]). For the same compound, the inhibitory constant (Ki) in series [5] is 0.6 nM.
With `Cc1ccc(C(=O)NC2CC2)cc1-c1cc2cnn(-c3ccccc3C)c2n(C)c1=O`, the results for the concentration for half-maximal inhibition (IC50) in the series with THP-1 (setting [16]) and in the series with Blood (setting [17]) were 4 nM and 12.1 nM, respectively. Further, the inhibition constant (Ki) in series [5] turned out to be 1.9 nM.
Take `Cc1ccc(C(=O)NC2CC2)cc1-c1cc2cnn(-c3ncccc3C(F)(F)F)c2n(C)c1=O`: the half-inhibitory concentration (IC50) in the series on THP-1 (setting [16]) was found to be 14.4 nM; in the series with Blood (setting [17]), 24 nM. Further, the Ki in series [5] was 2.3 nM.
For the compound `Cc1ccc(C(=O)NC2CC2)cc1-c1ccc2c(-c3ccccc3F)nncc2c1`, the equilibrium dissociation constant (Kd) in series [1] was determined as 530 nM; in series [2], 320 nM; in series [3], 0.05 nM; in series [4], 2.4 nM.
With `Cc1ccc(C(=O)O)cc1-c1cc2cnn(-c3c(F)cccc3F)c2n(C)c1=O`, the figures for the IC50 in the series with THP-1 (setting [16]) and in the series with Blood (setting [17]) were 631 nM and over 2500 nM, respectively. For the same compound, the inhibition constant Ki in [5] was determined as 458 nM.
Regarding `CNc1noc2c(-c3cc4cnn(-c5c(F)cccc5F)c4n(C)c3=O)c(C)ccc12`, the Vd in series [7] stood at 1.89 L/kg. For the same compound, the IC50 stood at 1.2 nM in the series on THP-1 (thp-1) and 5.4 nM with Blood. The same compound displayed an AUC(0-inf) in series [8] of 515 ng·h/mL. The Ki in series [5] was 2 nM. The compound further had a clearance in series [9] of 17.6 mL/min/kg. In series [11], this compound had a half-life of 3.5 h. In addition, the bioavailability in series [12] was 27%.
As to `Cc1ccc(C(=O)NC2CC2)cc1-c1cc2cnn(-c3cc(F)ccc3F)c2n(C)c1=O`, the Vd in [7] is 0.955 L/kg. The IC50 in the series with THP-1 (setting [16]) is 1.6 nM; in the series on Blood (setting [17]), 3.7 nM. Moreover, in series [8], the total exposure AUC(0-inf) stood at 782 ng·h/mL. In addition, the Ki in series [5] worked out at 1.9 nM. This compound also had a clearance in [9] of 4.12 mL/min/kg. Also, in series [11], the half-life was 2.2 h. This compound registered a bioavailability in series [12] of 10%.
For the compound `Cc1ccc(C(=O)NC2CC2)cc1-c1cc2c(C)nn(-c3c(F)cccc3F)c2n(C)c1=O`, the values for the IC50 in the series on THP-1 (setting [16]) and with Blood (setting [17]) were 2.7 nM and 40 nM, respectively. The inhibitory constant (Ki) in series [5] worked out at 8 nM.
